For experiment [1], the system named is Staphylococcus. In words: Antimicrobial activity against Staphylococcus isolates biofilms assessed as change in optical density ratio of biofilms at 1 mg/litre at ambient temperature of 40 degC after 24 hrs relative to baseline. The class given is functional. In a few lines: (§1)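 Static microtiter biofilms of 34 clinical S. aureus and CoNS isolates from orthopedic implant infections or preoperative skin, plus reference strains. Inoculum was McFarland 0.5 diluted 1:100 in calcium-supplemented MHB, grown 24 h at 35°C in ambient air. Established biofilms were exposed to drug for 24 h at 35, 40 or 45°C, then formalin-fixed and stained with 1% crystal violet for 5 min, and OD read at 550 nm in quadruplicate.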

The test system of experiment [2] is Staphylococcus. In words: Antimicrobial activity against Staphylococcus isolates biofilms assessed as change in optical density ratio of biofilms at 1 mg/litre at ambient temperature of 45 degC after 24 hrs relative to baseline. The class given is functional. A digest of the protocol: as §1
Experiment [3] deals with Staphylococcus. In words: Antimicrobial activity against Staphylococcus isolates biofilms assessed as change in optical density ratio of biofilms at 25 mg/litre at ambient temperature of 40 degC after 24 hrs relative to baseline. The format is functional. In a few lines: as §1
Experiment [4] relates to Staphylococcus. In words: Antimicrobial activity against Staphylococcus isolates biofilms assessed as decrease in bacterial load at 1 to 25 mg/litre at ambient temperature of 30 to 45 degC after 24 hrs relative to baseline. The format is functional, organism-based. Conditions: in the assay text read “35 to 45 degC” for “30 to 45 degC”. In a few lines: (§2)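 24-h static biofilms of the staphylococcal isolates were exposed to drug for 24 h at 35, 40 or 45°C. Biofilms were not fixed but scraped off and resuspended in MHB, then serially diluted and 0.1 ml plated on blood agar, read after 48 h at 35°C in ambient air. Done in duplicate as mean log10 CFU/ml; log reduction was taken versus untreated biofilm.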

Experiment [5] relates to Staphylococcus epidermidis. In words: Antimicrobial activity against Staphylococcus epidermidis isolate OR1 treated in solution at 45 degC after 24 hrs. The class given is functional. Particulars: isolate OR1, 24 h. In a few lines:
(§3)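 Antimicrobials, as powder or in solution as used for MIC testing, held at 45°C for 1 and 24 h in three independent experiments. MICs were then determined by the CLSI microtiter plate method in cation-adjusted Mueller-Hinton medium, with MHB containing 50 μg/ml calcium for daptomycin. Values are median (range) […] in mg/liter.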

Experiment [6] concerns Staphylococcus aureus. Description: Antimicrobial activity against Staphylococcus aureus isolated from human prosthetic joint infection site by […]. The format is functional. A general note: Agar diffusion results depend on both activity and mobility in agar.
Experiment [7] concerns Staphylococcus aureus. Description: Antimicrobial activity against Staphylococcus aureus isolated from human preoperative skin by […]. The format is functional.
For experiment [8], the system named is Staphylococcus epidermidis. Description: Antimicrobial activity against Staphylococcus epidermidis isolate KO8 isolated from healthy human skin by […]. The format is functional.
Experiment [9] has as its system Staphylococcus. Description: Antimicrobial activity against Staphylococcus isolates biofilms assessed as change in optical density ratio of biofilms at 1 mg/litre at ambient temperature of 35 degC after 24 hrs relative to baseline. The format is functional. In a few lines:
as §1

Experiment [10] relates to Staphylococcus. In words: Antimicrobial activity against coagulase-negative Staphylococcus isolated from human prosthetic joint infection site by […]. The format is functional.
The test system of experiment [11] is Staphylococcus epidermidis. In words: Antimicrobial activity against Staphylococcus epidermidis DSM3269 by […]. The class given is functional.
Experiment [12] has as its system Staphylococcus. Description: Antimicrobial activity against Staphylococcus isolates biofilms assessed as change in optical density ratio of biofilms at 5 mg/litre at ambient temperature of 45 degC after 24 hrs relative to baseline. The format is functional. In a few lines:
as §1

Experiment [13] relates to Staphylococcus. In words: Antimicrobial activity against Staphylococcus isolates biofilms assessed as change in optical density ratio of biofilms at 25 mg/litre at ambient temperature of 35 degC after 24 hrs relative to baseline. The class given is functional. A digest of the protocol:
as §1

Experiment [14] relates to Staphylococcus. Description: Antimicrobial activity against coagulase-negative Staphylococcus isolated from human preoperative skin by […]. The format is functional.
For experiment [15], the system named is Staphylococcus. Description: Antimicrobial activity against Staphylococcus isolates biofilms assessed as change in optical density ratio of biofilms at 5 mg/litre at ambient temperature of 40 degC after 24 hrs relative to baseline. The format is functional. In a few lines: as §1
The test system of experiment [16] is Staphylococcus. In words: Antimicrobial activity against Staphylococcus isolates biofilms assessed as change in optical density ratio of biofilms at 25 mg/litre at ambient temperature of 45 degC after 24 hrs relative to baseline. The class given is functional. In a few lines:
as §1

The subject of experiment [17] is Staphylococcus. In words: Antimicrobial activity against Staphylococcus isolates biofilms assessed as decrease in bacterial load at 100 mg/litre at ambient temperature of 35 degC after 24 hrs relative to baseline. The class given is functional. In a few lines:
as §2

Experiment [18] has as its system Staphylococcus aureus. Description: Antimicrobial activity against Staphylococcus aureus ATCC 29213 administered as powder at 45 degC after 24 hrs. The format is functional. Conditions: ATCC 29213, 24 h. In a few lines: as §3
The test system of experiment [19] is Staphylococcus aureus. Description: Antimicrobial activity against Staphylococcus aureus ATCC 29213 by […]. The format is functional.
Experiment [20] concerns Staphylococcus. Description: Antimicrobial activity against Staphylococcus isolates biofilms assessed as change in optical density ratio of biofilms at 5 mg/litre at ambient temperature of 35 degC after 24 hrs relative to baseline. The format is functional. In a few lines:
as §1

Experiment [21] concerns Staphylococcus. Description: Antimicrobial activity against Staphylococcus isolates biofilms assessed as decrease in bacterial load at 100 mg/litre at ambient temperature of 40 degC after 24 hrs relative to baseline. The format is functional. A digest of the protocol: as §2
The test system of experiment [22] is Staphylococcus. In words: Antimicrobial activity against Staphylococcus isolates biofilms assessed as decrease in bacterial load at 25 mg/litre at ambient temperature of 45 degC after 24 hrs relative to baseline. The format is functional. In a few lines: as §2
Experiment [23] relates to Staphylococcus. Description: Antimicrobial activity against Staphylococcus isolates biofilms assessed as decrease in bacterial load at 100 mg/litre at ambient temperature of 45 degC after 24 hrs relative to baseline. The class given is functional. In a few lines:
as §2

Values after ≈ are worked out from the molar mass of the structure shown. Active and inactive are the calls of the source.

On to `CN(C)c1cc(NC(=O)CNC(C)(C)C)c(O)c2c1C[C@H]1C[C@H]3[C@H](N(C)C)C(O)=C(C(N)=O)C(=O)[C@@]3(O)C(O)=C1C2=O` [TIGECYCLINE], for which the Ratio came out at 1.31 in the experiment on Staphylococcus [1]; 0.93 in the experiment on Staphylococcus [2]; 0.83 in the experiment with Staphylococcus [3]; 0.98 with Staphylococcus [9]; 0.86 in the experiment on Staphylococcus [12]; 1.12 in the experiment with Staphylococcus [13]. Further, the Ratio is reported as 1.1 in the experiment with Staphylococcus [15], 1.32 in the experiment with Staphylococcus [16] and 0.99 in the experiment with Staphylococcus [20]. Also, the outcome in the experiment with Staphylococcus [4] and with Staphylococcus [17] was inactive. In addition, the MIC – broadly, the smallest concentration in the dilution series that meets the test's criterion for growth inhibition – in experiment [5] was 2 µg/mL (≈ 3.41 µM); with Staphylococcus aureus [6], 0.125 µg/mL (≈ 0.213 µM); against Staphylococcus aureus [7] it was 0.06 µg/mL (≈ 0.102 µM); in experiment [8], 0.125 µg/mL (≈ 0.213 µM); with Staphylococcus [10], 0.06 µg/mL (≈ 0.102 µM); in experiment [11], 0.5 µg/mL (≈ 0.854 µM). In addition, the values for the MIC in the experiment with Staphylococcus [14], against Staphylococcus aureus [18] and in the experiment with Staphylococcus aureus [19] were 0.03 µg/mL (≈ 0.0512 µM), 1 µg/mL (≈ 1.71 µM) and 0.06 µg/mL (≈ 0.102 µM), respectively.

For the compound `CCCCCCCCCC(=O)N[C@@H](Cc1c[nH]c2ccccc12)C(=O)N[C@H](CC(N)=O)C(=O)N[C@@H](CC(=O)O)C(=O)N[C@@H]1C(=O)NCC(=O)N[C@@H](CCCN)C(=O)N[C@@H](CC(=O)O)C(=O)N[C@H](C)C(=O)N[C@@H](CC(=O)O)C(=O)NCC(=O)N[C@H](CO)C(=O)N[C@@H]([C@H](C)CC(=O)O)C(=O)N[C@@H](CC(=O)c2ccccc2N)C(=O)O[C@@H]1C`, the MIC in [5] worked out at 1 µg/mL (≈ 0.617 µM); in the experiment with Staphylococcus aureus [6], 0.125 µg/mL (≈ 0.0771 µM); with Staphylococcus aureus [7], 0.125 µg/mL (≈ 0.0771 µM); in [8], 0.25 µg/mL (≈ 0.154 µM); against Staphylococcus [10], 0.125 µg/mL (≈ 0.0771 µM); in experiment [11], 0.25 µg/mL (≈ 0.154 µM). The minimal inhibitory concentration (MIC) was 0.25 µg/mL (≈ 0.154 µM) against Staphylococcus [14], 0.5 µg/mL (≈ 0.309 µM) against Staphylococcus aureus [18] and 0.125 µg/mL (≈ 0.0771 µM) in the experiment with Staphylococcus aureus [19]. For the same compound, the “fold change (FC)” value was 3.6 with Staphylococcus [21], 1.2 with Staphylococcus [22], 3.3 in the experiment with Staphylococcus [23] and 2 with Staphylococcus [17].

For the origin of these results see ChEMBL document CHEMBL1671740, “Increased temperature enhances the antimicrobial effects of daptomycin, vancomycin, tigecycline, fosfomycin, and cefamandole on staphylococcal biofilms” (2010).
